The values below come from ChEMBL document CHEMBL2321757, “Anti-leukemic activity of ubiquinone-based compounds targeting trans-plasma membrane electron transport” (J Med Chem, 2013).

Assay [1] in a line: Inhibition of tPMET complex in human HL60 cells after 30 mins by WST-1/mPMS reduction assay. Type of assay: cell-based. The note with it: HL-60, 0.5 h. The method in brief:
(§1)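 Exponential-phase cells were resuspended in HBSS at 1.0 × 10⁶ cells/mL final. Compound in DMSO was serially diluted 10-fold in HBSS from 200 μM, in triplicate, and preincubated 30 min at 37 °C, 5% CO₂. WST-1 (500 μM final) with mPMS (20 μM final) was then added. Reduction was read in real time at 450 nm over 40 min. IC50 is a dose-response mean ± SEM (n = 2/3).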
On the technique in general: Formazan colour is commonly taken as a measure of viable cells.

Assay [2] can be described thus: Inhibition of tPMET complex in human mitochondrial gene-knockout HL60 cells after 30 mins by WST-1/mPMS reduction assay. It counts as cell-based. The note with it: HL-60, 0.5 h. The method, boiled down:
as §1

Assay [3] concerns HL-60. As to the kind of experiment: Antiproliferative activity against human mitochondrial gene-knockout HL60 cells after 48 hrs by MTT assay. To be noted: HL-60, 48 h. It counts as functional, cell-based. The method, boiled down: (§2)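 HL60 cells were grown in RPMI-1640 with 5% FBS. The mtDNA-knockout line was derived by 6−8 weeks in ethidium bromide (50 ng/mL) and kept with 50 μg/mL uridine and 1 mM pyruvate. Compound in DMSO was serially diluted 3-fold in RPMI […], in triplicate. Cells at 0.2 × 10⁶/mL final ran 48 h at 37 °C, 5% CO₂. MTT was added for 2 h, then overnight lysis, read at A570. IC50 is a dose-response mean ± SEM (n = 2/3).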

Assay [4] has as its system HL-60. Description: Antiproliferative activity against human HL60 cells after 48 hrs by MTT assay. Type of assay: functional, cell-based. The note with it: HL-60, 48 h. The method, boiled down: as §2
In assay [5] the test system is HL-60. Description: Cell cycle arrest in human HL60 cells assessed as accumulation at S phase at 30 uM after 24 hrs by propidium iodide staining-based flow cytometric analysis (reference value: 28 %). Type of assay: functional. (Flow cytometry measures light scatter and fluorescence of single cells or particles in a stream.)
Assay [6] relates to HL-60. Description: Cell cycle arrest in human HL60 cells assessed as accumulation at G2 phase at 30 uM after 24 hrs by propidium iodide staining-based flow cytometric analysis (reference value: 22 %). It counts as functional.
The test system of assay [7] is HL-60. As to the kind of experiment: Cell cycle arrest in human HL60 cells assessed as accumulation at G1 phase at 30 uM after 24 hrs by propidium iodide staining-based flow cytometric analysis (reference value: 38 %). It counts as functional.
The subject of assay [8] is HL-60. Description: Cell cycle arrest in human HL60 cells assessed as accumulation at sub G1 phase at 30 uM after 24 hrs by propidium iodide staining-based flow cytometric analysis (reference value: 11 %). It counts as functional.
Assay [9] deals with HL-60. Description: Cell cycle arrest in human mitochondrial gene-knockout HL60 cells assessed as accumulation at G2 phase at 30 uM after 24 hrs by propidium iodide staining-based flow cytometric analysis (reference value: 18 %). Type of assay: functional.
Assay [10] has as its system HL-60. Description: Induction of apoptosis in human HL60 cells at 30 uM after 24 hrs by propidium iodide staining-based flow cytometric analysis. It counts as functional, cell-based.
Assay [11] concerns HL-60. As to the kind of experiment: Cell cycle arrest in human mitochondrial gene-knockout HL60 cells assessed as accumulation at sub G1 phase at 30 uM after 24 hrs by propidium iodide staining-based flow cytometric analysis (reference value: 3 %). It counts as functional.
For assay [12], the system named is HL-60. As to the kind of experiment: Cell cycle arrest in human mitochondrial gene-knockout HL60 cells assessed as accumulation at S phase at 30 uM after 24 hrs by propidium iodide staining-based flow cytometric analysis (reference value: 24 %). Type of assay: functional.
Assay [13] deals with HL-60. Description: Cell cycle arrest in human mitochondrial gene-knockout HL60 cells assessed as accumulation at G1 phase at 30 uM after 24 hrs by propidium iodide staining-based flow cytometric analysis (reference value: 55 %). It counts as functional.
For assay [14], the system named is HL-60. As to the kind of experiment: Induction of apoptosis in human mitochondrial gene-knockout HL60 cells at 30 uM after 72 hrs by propidium iodide staining-based flow cytometric analysis. Type of assay: functional, cell-based.

The source made the active and inactive calls. The calls are words filed in the database; no cut-off is given here.

As to `COC1=C(OC)C(=O)C(CCCCCCCCCCn2cc[n+](C)c2)=C(C)C1=O`, the half-inhibitory concentration (IC50) (as a rule, the midpoint of a concentration-inhibition curve) in [1] is 23 µM; in assay [2] it was 78 µM; in [3] it was 44 µM; in assay [4] it was 35 µM.
As for `COC1=C(OC)C(=O)C(CCCCCCCCCC[N+](C)(Cc2ccccc2)Cc2ccccc2)=C(C)C1=O.[I-]`, the Activity in assay [5] is 8%; in assay [6], 10%; in [7], 24%; in [8], 57%; in assay [9], 0%; in [11] it was 0%. For the same compound, the figures for the Activity in [12] and in assay [13] were 0% and 35%, respectively. In addition, the IC50 in [1] is 10 µM; in [2] it was 47 µM; in [3], 3 µM; in assay [4] it was 3 µM. In assay [10], the outcome was Active.
Consider `COC1=C(OC)C(=O)C(CCCCCCCCCCOc2cc(O)cc(O)c2)=C(C)C1=O`, for which the outcome in [14] and in assay [10] was Active. Further, the 50% inhibitory concentration (IC50) in assay [1] worked out at 6 µM; in assay [2] it was 13 µM; in [3] it was 63 µM; in assay [4] it was 16 µM.
As to `COC1=C(OC)C(=O)C(CCCCCCCCCCOCc2cccc(S(=O)(=O)O)c2)=C(C)C1=O`, the IC50 was found to be 81 µM in [1], 70 µM in assay [2], 120 µM in assay [3] and 143 µM in [4].
In the case of `COC1=C(OC)C(=O)C(CCCCCCCCCCO)=C(C)C1=O` [IDEBENONE], the Activity in assay [5] is 2%; in [6] it was 35%; in [7], 51%; in assay [8], 12%; in assay [9], 15%; in assay [11] it was 99%. For the same compound, the Activity in assay [12] and in [13] was 36% in each case. In addition, the IC50 was 77 µM in assay [1], 70 µM in assay [2], over 200 µM in assay [3] and 36 µM in assay [4].
For `COC1=C(OC)C(=O)C(CCCCCCCCCC[N+]2(C)CCOCC2)=C(C)C1=O`, the IC50 in [1] is 122 µM; in assay [2] it was over 200 µM; in assay [3] it was over 200 µM; in assay [4] it was 1 µM.
Take `COC1=C(OC)C(=O)C(CCCCCCCCCCc2c(O)cc(O)cc2O)=C(C)C1=O`: the IC50 was 21 µM in [1], 9 µM in assay [2], over 200 µM in assay [3] and over 200 µM in assay [4].
Consider `COC1=C(OC)C(=O)C(CCCCCCCCCC[N+](Cc2ccccc2)(Cc2ccccc2)Cc2ccccc2)=C(C)C1=O`, for which the IC50 is 14 µM in assay [1], 54 µM in assay [2], 3 µM in [3] and 2 µM in assay [4]. The result in assay [10] was Active.
Take `COC1=C(OC)C(=O)C(CCCCCCCCCCN(Cc2ccccc2)Cc2ccccc2)=C(C)C1=O`: the IC50 in assay [1] is over 200 µM; in assay [2], over 200 µM; in assay [3], over 200 µM; in [4], 33 µM.
Consider `COC1=C(OC)C(=O)C(CCCCCCCCCCn2ccnc2)=C(C)C1=O`, for which the IC50 in assay [1] is 14 µM; in [2], 33 µM; in assay [3], 15 µM; in assay [4] it was 3 µM.
For `COC1=C(OC)C(=O)C(CCCCCCCCCCn2cc[n+](Cc3ccccc3)c2)=C(C)C1=O`, in that order: 9 µM, 68 µM, 5 µM and 2 µM.
The corresponding values for `COC1=C(OC)C(=O)C(CCCCCO)=C(C)C1=O` are over 200 µM, 123 µM, 8 µM and 13 µM.
The corresponding values for `COC1=C(OC)C(=O)C(CCCCCCCCCCN2CCOCC2)=C(C)C1=O` are 33 µM, 46 µM, 15 µM and 3 µM.
Consider `COC1=C(OC)C(=O)C(CCCO)=C(C)C1=O`, for which the IC50 in [1] is over 200 µM; in [2], 92 µM; in assay [3], 15 µM; in [4], 13 µM.
For `COC1=C(OC)C(=O)C(CCCOCc2cccc(S(=O)(=O)O)c2)=C(C)C1=O`, in that order: over 200 µM, over 200 µM, over 200 µM and over 200 µM.
